# Most compounds without a hit are left out; they make up all but 2.6% or so of the library.
# GRK2 aptamer HTS: human GRK2 inhibition via aptamer displacement. bead flow cytometry, FAM-aptamer displacement from GRK2. AID 488847. 330,000 compounds, 0.59% hits. inhibition of aptamer binding, % at 10 µM. P25098;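 active = inhibition of aptamer binding above 40%, roughly 3 SD of noise, on plates passing a quality check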;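 also: median bead fluorescence of bound FAM aptamer so fluorescent compounds give negative values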
# Target sequence (P25098 whole entry, looked up): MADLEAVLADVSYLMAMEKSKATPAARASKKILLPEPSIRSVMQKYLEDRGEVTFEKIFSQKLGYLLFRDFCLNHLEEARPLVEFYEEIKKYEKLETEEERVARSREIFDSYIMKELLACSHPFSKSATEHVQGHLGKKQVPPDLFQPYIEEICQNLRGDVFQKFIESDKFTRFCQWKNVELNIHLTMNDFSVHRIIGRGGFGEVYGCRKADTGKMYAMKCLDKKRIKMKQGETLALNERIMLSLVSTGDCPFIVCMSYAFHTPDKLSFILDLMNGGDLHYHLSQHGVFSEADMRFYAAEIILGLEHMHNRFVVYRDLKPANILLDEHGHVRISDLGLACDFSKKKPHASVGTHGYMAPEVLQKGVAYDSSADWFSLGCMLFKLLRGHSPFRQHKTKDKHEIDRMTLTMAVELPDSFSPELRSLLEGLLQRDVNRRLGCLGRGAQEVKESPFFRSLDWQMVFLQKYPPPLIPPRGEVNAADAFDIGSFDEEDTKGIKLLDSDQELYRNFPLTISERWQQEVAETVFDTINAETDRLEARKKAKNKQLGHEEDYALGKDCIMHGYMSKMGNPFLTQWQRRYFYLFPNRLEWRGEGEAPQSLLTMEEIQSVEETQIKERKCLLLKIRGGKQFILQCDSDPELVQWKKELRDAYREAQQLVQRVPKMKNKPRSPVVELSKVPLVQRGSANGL
# Myeloid diff 2: promotes myeloid progenitor differentiation; calls only at 10 µM; 360,000 compounds, 1% hits; ER-HoxA9 myeloid progenitors, lysozyme-GFP differentiation, flow cytometry; AID 624256;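 active = normalized GFP-positive differentiation at or above the plate's own cutoff, the solvent-only control mean plus 3 SD; inconclusive = no clear call, values can overlap the other calls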;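 also: cells exposed to compound for four days before flow analysis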
# T cell modulator: T cell immune modulators affecting CD8 T cell-vesicle binding; AID 2052; response (vesicle binding), % at 7 µM; 330,000 compounds, 0.068% hits; 2C CD8+ T cell-vesicle binding, flow cytometry; active compounds read low;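 active = response, share of CD8 T cells binding vesicles, and their 90th percentile fluorescence all below set limits, cut at about 80% in these data, passing the limit was not always enough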;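 also: values below 100% mean blocked vesicle binding to the CD8+ T cells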
#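 Also added: QL9-peptide-loaded Drosophila micro-vesicles bearing Ld, ICAM-1 and B7-1; Test system: purified 2C TCR transgenic mouse naive CD8+ T cells; Measured by: cytometric PE anti-B7-1 and Alexa647 anti-CD8 signals after 1% paraformaldehyde fixation; Timing: binding step 1.5 h, 37 °C, antibody labelling 20 min, ice.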
# Rin1-Abl PPI inh: inhibitors of human Rin1-Abl protein interaction; P00519+Q13671; TR-FRET Rin1/Abl binding, biochemical; inhibition, % at 7.35 µM; 360,000 compounds, 0.4% hits; AID 588664; in the data active = inhibition above about 5%, passing the limit was not always enough
# SKN-1 block: blocks SKN-1 activity in C. elegans; 360,000 compounds, 0.49% hits; AID 624304; inhibition, % at 21.8 µM; C. elegans VP596 Pgst-4::GFP/RFP ratio, acrylamide-induced, 24 h;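 active = interference check ratio from 0.5 to 1.5 plus GFP to RFP signal ratio inhibition reaching or exceeding a fixed threshold, cut at about 30% in these data, passing the limit was not always enough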
# Rce1 inhib: blocks yeast Ras-converting enzyme | yeast membranes, quenched prenylated peptide cleavage fluorescence | calls only | 290,000 compounds, 0.27% hits | AID 2563;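 active = fall in fluorescence gain of 50% or more versus controls, with final raw signal at or below 3038400; inconclusive = same 50% fall but final raw signal above 3038400; inactive = fall in fluorescence gain under 50%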;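 also: plate controls were neutral control wells for no effect and wells lacking membranes for full effect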
# Rin1 Abl conf: Rin1-Abl interaction inhibition confirmation. shares compounds with Rin1-Abl PPI inh. TR-FRET Rin1-Abl binding, purified proteins. inhibition, % at 7.35 µM. 1,300 compounds, 49% hits. AID 602124
# GFP quench: counter-screen for Rin1-Abl inhibitors: GFP fluorescence quenchers | 1,300 compounds, 8.5% hits | shares compounds with Rin1-Abl PPI inh | inhibition, % at 6.75 µM | inhibitors/quenchers counterscreen;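 also: ABL1-eGFP fusion protein alone without its partner RIN1-SBP; 0% = protein with vehicle and 100% = wells lacking protein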
# GFP quench DR: counter-screen for Rin1-Abl inhibitors: GFP quenchers, dose response | shares compounds with Rin1-Abl PPI inh | GFP fluorescence interference/quenching counterscreen | IC50, µM | 230 tested, under 10 active | AID 602182; call rule not given here;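 also: ABL1-eGFP fusion protein alone without its RIN1 binding partner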
# * = called active by the depositor; i = inactive; ? = inconclusive; · = no result shown; + = active, no number. Rule as the data show it, unless noted: active = inhibition above about 6.5%; inactive = the rest.
SMILES,GRK2 aptamer HTS,Myeloid diff 2,T cell modulator,Rin1-Abl PPI inh,SKN-1 block,Rce1 inhib,Rin1 Abl conf,GFP quench,others
Oc1ccc(/C=N/Nc2ccnc3cc(Cl)ccc23)cc1O,13,i,154,11*,4,i,6,3,
O=C(Cn1cc(COc2ccccc2[N+](=O)[O-])nn1)c1ccc(O)cc1,·,i,·,7.7*,9,·,-1,2,
COc1ccc(/C=C2/C(=O)N(c3ccccc3)N=C2C)cc1OC,1,i,209,18*,5,i,1,0,
COc1cc(Br)c(C(=O)c2nccc3cc(OC)c(OC)cc23)cc1OC,7,i,206,6.0*,12,i,3,0,
COc1ccccc1/C=C/CN1CCC(Oc2ccc(C(=O)N3CCCCC3)cc2)CC1,0,i,121,10*,4,i,8.4*,-1,
COc1cnc(-c2ccccn2)nc1Oc1ccc(Cl)cc1,1,i,330,6.8*,-22,i,6,1,
COc1ccc(/C=N/NC(=O)c2cc(O)c(O)c(O)c2)cc1Cn1cc([N+](=O)[O-])cn1,·,i,·,29*,-6,i,29*,11*,
CN(C)S(=O)(=O)c1cccc(NC(=S)N/N=C/c2ccc(O)c(O)c2O)c1,·,i,·,27*,1,i,18*,10*,
OC[C@@H]1CN(Cc2ccccc2)C[C@H](n2cnc3c(NC4CC4)ncnc32)O1,·,i,·,2,8,·,·,·,
OCCNc1nc2nonc2nc1NCCO,0,i,203,1,3,i,·,·,
O=C(c1ccc(OC2CCN(C/C=C/c3ccccc3)CC2)cc1)N1CCCCC1,0,i,762,6.3*,19,i,0,0,
CC(C)N(C)c1ncnc2c1ncn2[C@H]1CN(Cc2ccc(Cl)cc2)C[C@@H](CO)O1,·,i,·,6.2*,2,·,6.3*,-1,
CC1(C)CC(=O)C=C(NCC(=O)O)C1,4,i,517,4,10,i,·,·,
CC1=CC(C)(C)N(S(=O)(=O)c2ccc(C)cc2)c2ccc(C)cc21,0,·,718,-4,3,i,·,·,
Cc1cccc(N(Cc2ccccc2)C(=O)c2ccc(S(C)(=O)=O)cc2)c1,0,i,296,8.3*,11,i,-2,2,
CCOc1ccc(C(=O)C(C)OC(=O)Cn2c(C)csc2=O)cc1 (centres undefined),0,i,i,-4,-7,i,·,·,
COC1=CC(=O)c2c(ccc3ncnc(N)c23)C1=O,·,·,·,17*,21,·,31*,3,GFP quench DR=>67
Cc1[nH]n(-c2ccccc2)c(=O)c1C(c1ccc(O)c([N+](=O)[O-])c1)c1c(C)[nH]n(-c2ccccc2)c1=O,3,i,256,13*,-3,i,-4,4,
CC1(C)CC(=O)c2cn3c(nc2C1)nc1ccccc13,3,i,i,7.8*,-8,i,10*,1,
Cn1c(=O)c2c(nc(SCC(=O)Nc3ccccc3)n2C)n(C)c1=O,0,i,216,-4,8,i,·,·,
O=C1NC(=O)C(c2cn(-c3ccccc3)nc2-c2ccc(F)cc2)N1 (centres undefined),0,i,421,-2,0,·,·,·,
O=C(NC1CCCc2ccccc21)C1CCCN(S(=O)(=O)c2cnc[nH]2)C1 (centres undefined),0,i,365,7.3*,-14,i,0,-2,
Oc1c(CN2CCOCC2)cc(COCc2ccccc2)c2cccnc12,0,?,231,11*,-14,i,3,1,
c1ccc(C(c2ccccn2)c2ccccn2)cc1,0,i,136,6.5*,-8,i,7.3*,1,
Cc1ccc(C(=O)C(C)N2C(=O)NC(C)(c3ccccc3)C2=O)cc1 (centres undefined),1,i,365,7.1*,-8,i,-1,1,
SMILES,GRK2 aptamer HTS,Myeloid diff 2,T cell modulator,Rin1-Abl PPI inh,SKN-1 block,Rce1 inhib,Rin1 Abl conf,GFP quench,others
NS(=O)(=O)c1ccc(N=Nc2ccc(O)c3ncccc23)cc1,0,?,148,11*,5,i,4,13*,
CCCCSCc1[nH]c(=O)[nH]c1C(=O)CCCCC(=O)OCC,0,i,124,48*,2,i,46*,-1,GFP quench DR=>68
O=c1cc(-c2ccc(O)cc2)oc2c([C@@H]3O[C@H](CO)[C@@H](O)[C@H](O)[C@H]3O)c(O)c([C@@H]3O[C@H](CO)[C@@H](O)[C@H](O)[C@H]3O)c(O)c12,2,i,342,1,-8,i,·,·,
COc1ccc(OC(=O)c2ccc(OC)c(S(=O)(=O)N3CCOCC3)c2)cc1,0,?,572,1,12,i,·,·,
O=C(CNS(=O)(=O)c1c(F)cc(F)cc1Br)OCC(=O)N1CCCC1=O,0,i,560,-1,-1,i,·,·,
O=C(Nc1ccc2c(c1)OCO2)c1ccc[n+]([O-])c1,5,i,502,5.0*,1,i,2,-2,
CCCC(=O)N(CC(=O)Nc1sc(C)c(C)c1C(N)=O)Cc1ccccc1,0,i,242,1,11,i,·,·,
CCC(=O)NC(c1cccs1)c1cc([N+](=O)[O-])c2cccnc2c1O (centres undefined),4,i,290,10*,19,i,6.3*,9.3*,
O=C(O)c1cc(N2N=C(C(F)(F)F)/C(=C/C=C/c3ccco3)C2=O)ccc1Cl,·,i,·,12*,5,·,4,26*,
COc1ccc(-n2c(NC(=O)c3ccco3)c(C#N)c3nc4ccccc4nc32)cc1,1,+,386,19*,-8,i,6,3,
O=C(NCc1ccco1)C1CCN(C(=O)c2cc3sccc3n2Cc2ccc(F)cc2)CC1,4,i,423,0,17,i,·,·,
O=C(Nc1cccc(O)c1)c1cc(-c2cccs2)on1,1,i,559,0,15,i,·,·,
COC(=O)CCSCc1cn2cc(Cl)ccc2n1,0,i,351,39*,-1,i,44*,1,GFP quench DR=>68
CC1CC(C)(C)NC(=S)N1CCC(=O)N1c2ccccc2CC1C (centres undefined),1,i,713,4,2,i,·,·,
CCOC(=O)[C@]12CCC=C1N(Cc1ccco1)C(=O)[C@H](CC(=O)N1CCN(C(=O)C3CC3)CC1)C2,·,i,·,·,11,·,·,·,
Cc1cn([C@H]2C[C@H](O)[C@@H](/C=C/C(=O)NCc3ccc(N(C)C)cc3)O2)c(=O)[nH]c1=O,·,i,·,1,1,·,·,·,
